From ChEMBL document CHEMBL1777749, “4-Aminothiazolyl analogs of GE2270 A: design, synthesis and evaluation of imidazole analogs” (2011)
In brackets after ≈: the same amount, converted by molar mass.

Columns and labels:
Format in all cases: functional
Enterococcus faecalis = assay: Antimicrobial activity against Enterococcus faecalis ATCC 29212 by CLSI method
Enterococcus faecium = assay: Antimicrobial activity against Enterococcus faecium 7130724 by CLSI method
Staphylococcus aureus = assay: Antimicrobial activity against methicillin-resistant Staphylococcus aureus clinical isolate obtained from pharyngeal smear by CLSI method
In short: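 MIC by dilution susceptibility testing per CLSI M07-A8, for bacteria that grow aerobically. Strain: MRSA clinical isolate AKH Vienna A4.018, from a pharyngeal smear. Tested compounds were >95% pure by LCUV, LCMS and ¹H NMR.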

Streptococcus pyogenes = assay: Antimicrobial activity against Streptococcus pyogenes ATCC BAA-595 by CLSI method
Escherichia coli = assay: Inhibition of protein synthesis in Escherichia coli S30 extract at 2 uM by luciferase assay relative to control

CNC(=O)C[C@@H]1NC(=O)c2csc(n2)-c2ccc(-c3nc(C4=N[C@H](C(=O)N5CCC[C@H]5C(N)=O)CO4)cs3)nc2-c2csc(n2)-c2csc(n2)[C@H]([C@@H](O)c2ccccc2)NC(=O)CNC(=O)c2nc(sc2COC)[C@H](C(C)C)NC(=O)c2nc1sc2C
MIC (Enterococcus faecalis): 0.5 µg/mL (≈ 0.387 µM)
MIC (Enterococcus faecium): 0.25 µg/mL (≈ 0.194 µM)
MIC (Staphylococcus aureus): 0.25 µg/mL (≈ 0.194 µM)
MIC (Streptococcus pyogenes): 1 µg/mL (≈ 0.775 µM)
inhibition at 2 µM (Escherichia coli): 61%

CNC(=O)C[C@@H]1NC(=O)c2csc(n2)-c2ccc(-c3nc(-n4cnc(C(=O)O)c4)cs3)nc2-c2csc(n2)-c2csc(n2)[C@H]([C@@H](O)c2ccccc2)NC(=O)CNC(=O)c2nc(sc2COC)[C@H](C(C)C)NC(=O)c2nc1sc2C
MIC (Enterococcus faecalis): 4 µg/mL (≈ 3.36 µM)
MIC (Enterococcus faecium): > 32 µg/mL
MIC (Staphylococcus aureus): 4 µg/mL (≈ 3.36 µM)
MIC (Streptococcus pyogenes): > 32 µg/mL
inhibition at 2 µM (Escherichia coli): 0%

CNC(=O)C[C@@H]1NC(=O)c2csc(n2)-c2ccc(-c3nc(-n4cnc(C(=O)N5CCC[C@H]5C(=O)O)c4)cs3)nc2-c2csc(n2)-c2csc(n2)[C@H]([C@@H](O)c2ccccc2)NC(=O)CNC(=O)c2nc(sc2COC)[C@H](C(C)C)NC(=O)c2nc1sc2C
MIC (Enterococcus faecalis): 8 µg/mL (≈ 6.21 µM)
MIC (Enterococcus faecium): > 32 µg/mL
MIC (Staphylococcus aureus): 8 µg/mL (≈ 6.21 µM)
MIC (Streptococcus pyogenes): > 32 µg/mL
inhibition at 2 µM (Escherichia coli): 53%

CNC(=O)C[C@@H]1NC(=O)c2csc(n2)-c2ccc(-c3nc(-n4cnc(C(=O)NCC(=O)O)c4)cs3)nc2-c2csc(n2)-c2csc(n2)[C@H]([C@@H](O)c2ccccc2)NC(=O)CNC(=O)c2nc(sc2COC)[C@H](C(C)C)NC(=O)c2nc1sc2C
MIC (Enterococcus faecalis): 8 µg/mL (≈ 6.41 µM)
MIC (Enterococcus faecium): 32 µg/mL (≈ 25.6 µM)
MIC (Staphylococcus aureus): 4 µg/mL (≈ 3.2 µM)
MIC (Streptococcus pyogenes): > 32 µg/mL
inhibition at 2 µM (Escherichia coli): 64%
